Like-named read-outs stand apart in the source and are kept apart here.
Legend:
[1] = tested on: phospho-Smad1/5/8; assay: Phospho-Smad1/5/8 immunoblot in HCT116 cells; type: cell-based; settings: HCT116, Dorsomorphin 1 μm
How it was run: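 HCT116 cells were starved overnight in 0.2% serum with DMSO or test compound, lysed in passive lysis buffer and cleared at 11,000 × g. Proteins were run by SDS-PAGE and blotted to nitrocellulose. Phospho-Smad1/5/8 primary (1:1000) was applied overnight at 4°C, followed by fluorescent secondary (1:10,000) and infrared imaging. Actin served as loading control.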

[2] = tested on: Id1; assay: Id1 mRNA expression by qPCR in NIH3T3 cells; type: cell-based, mouse; settings: for Id1 RNA levels on serum induction: then 20% serum 0 to 120 minutes; for response of the Id1 gene to serum: data not shown
[3] = tested on: phospho-Smad1/5/8; assay: Phospho-Smad1/5/8 immunoblot in NIH3T3 cells; type: cell-based, mouse; settings: NIH3T3, Dorsomorphin 1μM 1 hour, then serum
[4] = tested on: Id1; assay: Id1 mRNA expression by qPCR in HCT116 cells; type: cell-based; settings: HCT116, Dorsomorphin 1 μm
How it was run: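 HCT116 cells, kept in DMEM with 10% FBS at 5% CO2, were starved overnight in 0.2% serum with DMSO or test compound. RNA was isolated in Tri Reagent. cDNA was made from 1 μg total RNA with random hexamers. Id1 mRNA was quantified by qPCR normalised to 18s rRNA.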

[5] = tested on: Smad1/5/8; assay: Total Smad1/5/8 immunoblot in NIH3T3 cells; type: cell-based, mouse; settings: NIH3T3, Dorsomorphin 1μM 1 hour, then serum
How it was run: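 Serum-starved NIH3T3 cells were treated 1 hour with DMSO or test compound, then serum-stimulated. Lysis was in passive lysis buffer, followed by SDS-PAGE (10% or 12%) and nitrocellulose transfer with 6% milk block. Phospho-specific or total primaries (1:1000) were applied overnight at 4°C, then fluorescent secondaries (1:10,000) for 1 hour at room temperature, with infrared imaging. Actin served as loading control.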

[6] = tested on: c-fos; assay: c-fos mRNA expression by qPCR in NIH3T3 cells; type: cell-based, mouse; settings: then 20% serum
How it was run: (§1)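 NIH3T3 cells were starved overnight in 0.2% serum and pretreated 1 hour with test compound. They were then induced with 20% NCS for 0–120 min. RNA was taken up in Tri Reagent, and cDNA was made from 1 μg total RNA with random hexamers. qPCR was normalised to 18s rRNA. Values are means of three experiments ± standard deviations.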

[7] = tested on: Id1; settings: MDA-MB-231 breast carcinoma line; cited from earlier work
[8] = tested on: Id3; assay: Id3 mRNA expression by qPCR in NIH3T3 cells; type: cell-based, mouse; settings: NIH3T3, AZD0530 100 nM 1 hour, then 20% serum
How it was run: as §1

[9] = tested on: Id1; settings: A549 lung carcinoma cell line; cited from earlier work
[10] = target: ALK1 (Homo sapiens, UniProt P37023); assay: In vitro kinase reaction; type: biochemical
Chain of ALK1 (P37023 22-503): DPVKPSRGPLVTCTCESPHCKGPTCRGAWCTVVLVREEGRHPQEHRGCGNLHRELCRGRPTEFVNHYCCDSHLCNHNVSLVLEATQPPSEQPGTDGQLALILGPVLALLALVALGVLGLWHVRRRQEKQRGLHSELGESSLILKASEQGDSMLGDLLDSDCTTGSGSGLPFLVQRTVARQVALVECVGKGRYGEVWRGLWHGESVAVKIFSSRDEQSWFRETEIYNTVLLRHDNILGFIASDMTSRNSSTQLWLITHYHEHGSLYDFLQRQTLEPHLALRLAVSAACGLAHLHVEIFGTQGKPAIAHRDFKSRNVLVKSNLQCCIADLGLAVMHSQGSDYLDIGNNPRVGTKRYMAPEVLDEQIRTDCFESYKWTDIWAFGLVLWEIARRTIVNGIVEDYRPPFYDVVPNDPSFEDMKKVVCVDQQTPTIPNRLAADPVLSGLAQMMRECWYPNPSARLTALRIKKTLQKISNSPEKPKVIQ
How it was run: (§2)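 Radiometric filter-binding assay with purified recombinant kinase/substrate pairs. Reactions ran with ATP plus 33P-ATP (10 μM final) at 10 test compound concentrations in triplicate, in 20 mM Hepes pH 7.5, 10 mM MgCl2, 1 mM EGTA, 2 mM DTT, 1% DMSO, for 120 min at 25 °C. Products were spotted on P81 paper and washed in 0.75% phosphoric acid. Activity was expressed as % of DMSO control; IC50 came from curve fitting.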

[11] = tested on: c-fos promoter; assay: c-fos promoter luciferase reporter assay in NIH3T3 cells; type: cell-based, mouse; settings: NIH3T3, AZD0530 100 nM 1 hour, then 20% NCS 4 hours
How it was run: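 NIH3T3 cells, 4 × 10^4 per well, were transfected with 100 ng c-fos promoter firefly reporter plus 100 ng SV40-Renilla control. Next day they were starved overnight in 0.2% NCS, treated 1 hour with 100 nM test compound, then induced with 20% NCS for 4 hours. Dual-luciferase assay; firefly was normalised to Renilla.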

[12] = target: T1, BMPR-2 (Homo sapiens, UniProt Q13873); assay: In vitro kinase reaction; type: biochemical; settings: 10 μM ATP, 120 minutes at 25 °C
T1 sequence (Q13873 27-1038): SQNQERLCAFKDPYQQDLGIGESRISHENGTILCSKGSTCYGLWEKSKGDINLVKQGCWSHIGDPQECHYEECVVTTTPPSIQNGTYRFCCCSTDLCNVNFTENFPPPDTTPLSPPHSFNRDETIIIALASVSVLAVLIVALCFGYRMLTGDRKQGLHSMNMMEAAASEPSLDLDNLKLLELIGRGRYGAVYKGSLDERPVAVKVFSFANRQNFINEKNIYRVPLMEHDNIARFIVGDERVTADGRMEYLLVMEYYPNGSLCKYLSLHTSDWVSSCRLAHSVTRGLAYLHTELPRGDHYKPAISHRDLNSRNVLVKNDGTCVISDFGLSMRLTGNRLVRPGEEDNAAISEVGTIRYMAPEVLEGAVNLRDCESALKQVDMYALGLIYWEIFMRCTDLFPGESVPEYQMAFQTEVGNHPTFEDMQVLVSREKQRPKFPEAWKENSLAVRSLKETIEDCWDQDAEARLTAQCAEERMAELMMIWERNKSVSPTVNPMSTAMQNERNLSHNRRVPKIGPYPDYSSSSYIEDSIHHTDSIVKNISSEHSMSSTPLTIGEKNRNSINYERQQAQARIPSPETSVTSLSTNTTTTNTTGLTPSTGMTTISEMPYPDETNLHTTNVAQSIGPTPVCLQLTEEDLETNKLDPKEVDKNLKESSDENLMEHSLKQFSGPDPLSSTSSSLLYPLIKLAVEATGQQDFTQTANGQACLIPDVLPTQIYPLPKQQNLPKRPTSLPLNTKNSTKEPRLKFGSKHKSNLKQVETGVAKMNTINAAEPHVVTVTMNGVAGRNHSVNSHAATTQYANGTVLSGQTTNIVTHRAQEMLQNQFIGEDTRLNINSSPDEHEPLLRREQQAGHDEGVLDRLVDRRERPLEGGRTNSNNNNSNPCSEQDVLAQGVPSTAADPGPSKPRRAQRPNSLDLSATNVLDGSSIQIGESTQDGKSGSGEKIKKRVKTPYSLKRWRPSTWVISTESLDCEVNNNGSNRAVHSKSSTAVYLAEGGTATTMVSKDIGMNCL
How it was run: as §2

[13] = tested on: HCT116 cells; assay: Proliferation of HCT116 cells; type: cell-based; settings: preliminary results
[14] = tested on: Smad1/5; settings: A549 cells; cited from earlier work
[15] = tested on: constitutively active ALK1; assay: Id1 reporter activated by constitutively active ALK1 in NIH3T3 cells; type: cell-based; settings: NIH3T3, Id1 −1150 reporter, AZD0530 100 nM overnight in 0.2% serum
How it was run: (§3)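 NIH3T3 cells, 4 × 10^4 per well, received fresh 10% NCS and were then transfected with 100 ng Renilla SV40 control, 100 ng mouse Id1 −1150 firefly reporter and 25 ng constitutively active ALK. Next day they went into 0.2% serum with 100 nM test compound or DMSO overnight. Dual-luciferase readout; firefly was normalised to Renilla.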

[16] = target: constitutively active ALK3 (Homo sapiens, UniProt P36894, Q233D); assay: Id1 reporter activated by constitutively active ALK3 in NIH3T3 cells; type: cell-based; settings: NIH3T3, Id1 −1150 reporter, AZD0530 100 nM overnight in 0.2% serum
Chain of constitutively active ALK3 (P36894 24-532 Q233D): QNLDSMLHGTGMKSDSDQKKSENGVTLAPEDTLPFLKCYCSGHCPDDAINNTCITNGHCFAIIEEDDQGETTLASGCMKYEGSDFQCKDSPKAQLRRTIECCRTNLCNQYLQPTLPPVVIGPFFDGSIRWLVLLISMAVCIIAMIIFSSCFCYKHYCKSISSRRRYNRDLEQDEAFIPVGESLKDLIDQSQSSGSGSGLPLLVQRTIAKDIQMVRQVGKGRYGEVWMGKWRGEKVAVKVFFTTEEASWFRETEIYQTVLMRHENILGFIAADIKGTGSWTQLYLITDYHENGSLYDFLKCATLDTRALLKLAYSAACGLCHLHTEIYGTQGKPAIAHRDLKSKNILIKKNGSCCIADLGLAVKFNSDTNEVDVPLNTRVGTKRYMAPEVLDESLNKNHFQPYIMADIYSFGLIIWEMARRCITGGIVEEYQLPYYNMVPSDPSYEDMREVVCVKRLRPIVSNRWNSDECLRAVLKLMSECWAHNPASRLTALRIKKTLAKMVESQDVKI
How it was run: as §3

[17] = target: ALK3 (Homo sapiens, UniProt P36894); assay: In vitro kinase reaction; type: biochemical
Chain of ALK3 (P36894 24-532): as the sequence (P36894 24-532 Q233D) above, with D210Q counted along it
How it was run: as §2

[18] = tested on: plasminogen activator inhibitor-1 (PAI-1); assay: PAI-1 mRNA expression by qPCR in NIH3T3 cells; type: cell-based, mouse; settings: NIH3T3, AZD0530 100 nM 1 hour, then 20% serum
How it was run: as §1

[19] = tested on: Id1 promoter; assay: Id1 promoter luciferase reporter assay in NIH3T3 cells; type: cell-based, mouse
[20] = NIH3T3, AZD0530 100 nM 1 hour, then 20% NCS 4 hours

c1cc(-c2cnn3cc(-c4ccc(OCCN5CCCCC5)cc4)cnc23)ccn1 [Dorsomorphin, dorsomorphin]
phospho-Smad1/5/8 levels [1]: inhibition | induction of Id1 mRNA in response to serum ([2]; NIH3T3, Dorsomorphin 1 hour, then 20% NCS 1 hour): strongly inhibited | phosphorylation of Smad1/5/8 [3]: inhibits the phosphorylation | Id1 expression (mRNA) [4]: inhibition | total level of Smad1/5/8 [5]: unchanged

O=C(NOC[C@H](O)CO)c1ccc(F)c(F)c1Nc1ccc(I)cc1F [PD0325901]
Id1 RNA levels on serum induction ([2]; NIH3T3, PD0325901 5 μM 1 hour): unchanged | c-fos expression on serum induction ([6]; NIH3T3, PD0325901 5 μM 1 hour): dramatically decreased

CC(C)(C)n1nc(-c2ccc(Cl)cc2)c2c(N)ncnc21 [PP2]
response of the Id1 gene to serum [2]: Neither another Src inhibitor, PP2, nor the BCR-abl inhibitor, imatinib, had any effect | Id1 expression [7]: inhibited Id1 expression

Cc1ccc(NC(=O)c2ccc(CN3CCN(C)CC3)cc2)cc1Nc1nccc(-c2cccnc2)n1 [imatinib]
response of the Id1 gene to serum [2]: Neither another Src inhibitor, PP2, nor the BCR-abl inhibitor, imatinib, had any effect

CN1CCN(CCOc2cc(OC3CCOCC3)c3c(Nc4c(Cl)ccc5c4OCO5)ncnc3c2)CC1 [AZD0530, saracatinib]
Id3 expression on serum induction [8]: strongly reduced | Id1 serum induction, mRNA expression ([2]; NIH3T3, AZD0530 100 nM 1 hour, then 20% serum): complete loss | Id1 expression [9]: inhibit Id1 expression | IC50 [10]: 3 to 30 nM | serum induction of the c-fos promoter (reporter) [11]: little effect | inhibition of BMPR-2 kinase activity [12]: no inhibition | c-fos induction by serum (mRNA) ([6]; NIH3T3, AZD0530 100 nM 1 hour): no effect | proliferation of HCT116 cells [13]: did not reduce | activation of Smad1/5 [14]: prevented activation | activation of the Id1 promoter by constitutively active ALK1 [15]: significantly decreased | activation of the Id1 promoter by constitutively active ALK3 [16]: significantly decreased | IC50 [17]: 3 to 30 nM | PAI-1 serum activation (mRNA) [18]: decrease in serum activation | Id1 serum induction, promoter activation (−1150 Id1 reporter) [19, 20]: complete loss | serum induction of the 4X BRE-SBE reporter [19, 20]: blocked

O=c1cc(N2CCOCC2)oc2c(-c3ccccc3)cccc12 [LY294002]
Id1 RNA levels on serum induction ([2]; NIH3T3, LY294002 10 μM 1 hour): unchanged | c-fos expression on serum induction ([6]; NIH3T3, LY294002 10 μM 1 hour): little effect

C[C@@H]1C[C@@H]([C@H](O)CC2CC(=O)NC(=O)C2)C(=O)[C@@H](C)C1 [cycloheximide]
BMP2 induction of Id1 in the presence of the protein synthesis inhibitor ([2]; NIH3T3, 50 μg/ml cycloheximide, BMP2 (supplemental Fig. S3)): higher

B1: Noggin: BMP antagonist noggin (protein, UniProt Q13253 28-232, looked up)
Noggin: QHYLHIRPAPSDNLPLVDLIEHPDPIFDPKEKDLNETLLRSLLGGHYDPGFMATSPPEDRPGGGGGAAGGAEDLAELDQLLRQRPSGAMPSEIKGLEFSEGLAQGKKQRLSKKLRRKLQMWLWSQTFCPVLYAWNDLGSRFWPRYVKVGSCFSKRSCSVPEGMVCKPSKSVHLTVLRWRCQRRGGQRCGWIPIQYPIISECKCSC
serum induction of Id1 mRNA ([2]; NIH3T3, 100 ng/ml noggin during serum-starvation, 20% serum): abolished serum induction | serum activation of the Id1 promoter (reporter assay) ([19]; NIH3T3, mId1 −1150 reporter, noggin during serum-starvation, 20% serum): abolished serum activation

Source: PMC3786144 (Biochimica et biophysica acta, 2013)
